Cardio protect – protects H9c2 cardiomyocytes from peroxide injury; H2O2 injury protection, ATPLite, 2 h; protection from H2O2 cell death, % at 20 µM; 360,000 compounds, 0.63% hits; AID 588492;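 active means compounds giving at least 50% protection of heart cells from peroxide-induced death in the single-dose screen, raw or plate-pattern-corrected value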;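 further: 0% = DMSO wells with peroxide and 100% = DMSO wells without peroxide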
JMJD2C inh – human JMJD2C demethylase inhibition. GST-JMJD2C(1-420) H3K9me3 demethylation, DELFIA europium. inhibition, % at 2.35 µM. 330,000 compounds, 0.069% hits;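 active means more than half of a compound's replicate wells show inhibition beyond 50%, single wells judged on their own value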;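 further: signal counts dimethyl H3K9 product captured on neutravidin plate; 0% = median of DMSO wells and 100% = 0.3 times that DMSO median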
pCIP destab – p/CIP protein destabilization | Q05BA5 | 290,000 compounds, 0.01% hits | F442A p/CIP-EGFP cells, EGFP fluorescence, 16 h | decrease of EGFP signal, % at 10 µM;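 active means EGFP signal decrease of at least 30% at 10 µM or well 3 SD below plate mean, unless failing retest; inactive means the rest, including hits failing retest or dose response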
Target sequence (Q05BA5 1-1403): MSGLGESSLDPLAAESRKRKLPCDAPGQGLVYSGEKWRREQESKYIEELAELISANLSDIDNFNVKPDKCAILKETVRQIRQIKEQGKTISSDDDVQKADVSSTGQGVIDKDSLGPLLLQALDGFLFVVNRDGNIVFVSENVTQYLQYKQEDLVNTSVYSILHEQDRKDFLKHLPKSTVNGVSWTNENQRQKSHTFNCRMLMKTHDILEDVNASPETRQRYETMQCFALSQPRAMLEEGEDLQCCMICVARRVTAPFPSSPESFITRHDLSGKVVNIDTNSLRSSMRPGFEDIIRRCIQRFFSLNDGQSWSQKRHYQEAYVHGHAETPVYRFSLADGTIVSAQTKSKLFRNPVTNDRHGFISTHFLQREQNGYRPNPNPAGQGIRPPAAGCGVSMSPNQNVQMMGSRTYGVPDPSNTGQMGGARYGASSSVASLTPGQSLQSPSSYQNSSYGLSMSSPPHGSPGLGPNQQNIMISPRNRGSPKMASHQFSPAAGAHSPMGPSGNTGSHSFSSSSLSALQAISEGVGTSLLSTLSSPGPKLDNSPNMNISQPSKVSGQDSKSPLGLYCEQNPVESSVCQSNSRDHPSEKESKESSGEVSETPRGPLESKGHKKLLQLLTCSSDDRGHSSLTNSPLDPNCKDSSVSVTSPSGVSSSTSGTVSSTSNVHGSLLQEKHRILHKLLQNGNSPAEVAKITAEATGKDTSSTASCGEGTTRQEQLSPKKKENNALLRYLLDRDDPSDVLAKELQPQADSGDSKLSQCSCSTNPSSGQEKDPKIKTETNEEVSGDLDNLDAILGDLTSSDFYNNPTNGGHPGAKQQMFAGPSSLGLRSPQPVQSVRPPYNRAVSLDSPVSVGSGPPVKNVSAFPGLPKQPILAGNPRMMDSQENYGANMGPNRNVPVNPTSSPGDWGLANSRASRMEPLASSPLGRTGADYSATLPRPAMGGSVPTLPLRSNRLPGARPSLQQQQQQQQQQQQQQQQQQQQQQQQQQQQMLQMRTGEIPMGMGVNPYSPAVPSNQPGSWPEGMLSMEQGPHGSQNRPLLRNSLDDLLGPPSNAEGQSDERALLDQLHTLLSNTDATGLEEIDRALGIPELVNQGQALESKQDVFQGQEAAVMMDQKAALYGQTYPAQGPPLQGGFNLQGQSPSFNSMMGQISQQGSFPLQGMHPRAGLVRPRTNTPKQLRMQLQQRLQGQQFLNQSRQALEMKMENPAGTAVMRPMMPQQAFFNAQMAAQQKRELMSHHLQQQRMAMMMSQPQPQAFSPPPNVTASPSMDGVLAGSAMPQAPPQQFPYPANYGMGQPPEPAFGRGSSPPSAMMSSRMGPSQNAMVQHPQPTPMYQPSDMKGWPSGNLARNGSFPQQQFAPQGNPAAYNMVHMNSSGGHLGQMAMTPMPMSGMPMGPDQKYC
PP5 inh – PP5 (human) phosphatase inhibition. inhibition, % at 6.7 µM. 320,000 compounds, 0.18% hits. purified PP5c, OMFP substrate fluorescence. P53041;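 active means inhibition above the campaign's mean inhibition across all tested compounds plus 3 SD, cut at about 9.5% in these data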;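 further: 0% = DMSO only and 100% = 100 µM cantharidin control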
T cruzi repl – blocks replication of Trypanosoma cruzi | T. cruzi beta-gal in NIH3T3, luminescence, 90 h | inhibition, % (concentration not given with the values) | 300,000 compounds, 1.4% hits;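 active means mean inhibition across valid replicates above about 55%, limit read from the data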;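 further: signal also drops with host cell toxicity which is not excluded here; 0% = plate median of DMSO wells and 100% = zero luminescence signal; higher percent means less beta-gal luminescence so fewer parasites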
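assay system = mouse NIH/3T3 fibroblasts infected with β-gal-expressing T. cruzi Tulahuen C4 | input = 5,000 NIH/3T3 host cells per well | buffer or medium = DMEM plus 2% FBS | timing = 3 h host attachment, then at least 90 h co-culture | measured by = GalScreen luminescence, 60 min | evaluation = luminescence reflecting intracellular parasite burden, expressed as percent inhibition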
CTSL1 counter – counter-screen for PFM18AAP inhibitors: inhibitors of F. hepatica cathepsin L1; recombinant F. hepatica cathepsin L1, Z-Leu-Arg-MCA fluorescence; inhibition, % at 5.96 µM; 300,000 compounds, 0.49% hits; AID 1906;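 active means inhibition above the mean of all tested compounds plus 3 SD, set per screening campaign, cut at about 17% in these data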;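 further: 0% = plate median of test compound wells and 100% = 1 µM Z-Phe-Ala-diazomethylketone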
* = called active by the depositor; nt = not tested or not shown. Shown are actives, neighbours in structure and some others; about 2.4% of the full set was active somewhere.

SMILES | Cardio protect | JMJD2C inh | pCIP destab | PP5 inh | T cruzi repl | CTSL1 counter
Cn1c(SCC(=O)NCC2CCCO2)nnc1-c1ccc(Cl)cc1 (configuration not stated) | 1.4 | -2.8 | nt | 1.0 | nt | nt
Cc1ccc2cccc(N=Cc3c(C)[nH]n(-c4ccccc4)c3=O)c2n1 | 63.0* | -6.6 | -15.1 | 4.8 | -5.6 | -2.6
COc1ccc(-n2c(=O)c3c4c(sc3n3c(=S)[nH]nc23)CCC4)cc1 | -2.3 | 7.8 | -2.1 | 0.5 | -2.6 | 16.8*
CC(C)[C@H](NC(=O)OCc1ccccc1)C(=O)NC(C=O)Cc1ccccc1 (some centres not stated) | 8.0 | 4.2 | nt | 0.8 | nt | 112.5*
CCOC(=O)c1ccccc1NC(=O)COC(=O)CSc1ccccc1 | 6.0 | -2.6 | nt | 3.5 | -8.6 | -6.7
CCS(=O)(=O)NCC(c1cccnc1)N1CCN(c2ccccc2)CC1 (configuration not stated) | -0.4 | -3.0 | -7.7 | -0.4 | 41.3 | 0.9
Cn1ccnc1/C(=N\NC(=O)c1ccccc1)c1cccc([N+](=O)[O-])c1 | 5.6 | 20.4 | 3.1 | 0.6 | 4.1 | 0.4
O=C(Nc1cc(Cl)ccc1N1CCOCC1)c1ccc(N2CCCCC2)c([N+](=O)[O-])c1 | -0.9 | 4.0 | nt | -4.3 | 22.0 | -4.5
COc1ccc(CCNC(=O)c2cccc(S(=O)(=O)N3CCCCCC3)c2)cc1 | 2.9 | 5.9 | nt | 1.5 | nt | nt
CC(C)(C)c1cc(Cl)ccc1OCCOCCN1CCCC1 | 9.0 | 2.0 | 1.3 | 2.4 | 47.3 | 3.1
O=C(N/N=C/c1cn(-c2ccccc2)nc1-c1cc2ccccc2o1)c1cccnc1 | 35.2 | 2.5 | -20.8 | 5.0 | -2.1 | 1.2
Oc1c(Br)cc(Br)cc1/C=N/c1nccs1 | 56.7* | -7.5 | nt | 0.1 | nt | nt
COc1ccc(Nc2c3c(nc4ccc(C)cc24)CCC3)cc1 | -13.7 | -4.2 | 2.0 | 1.8 | 29.7 | -6.4
S=C(NCc1ccccc1)NCc1ccccc1Cl | -4.4 | -5.7 | -15.9 | nt | nt | nt
O=C(NCc1cccc(F)c1)C1CCN(S(=O)(=O)Cc2ccccc2)CC1 | -4.8 | 72.6* | -3.0 | 2.4 | 3.6 | -2.8
COc1ccc(C(=O)COC(=O)Cn2[nH]c(=O)c3ccccc3c2=O)c(OC)c1 | 61.5* | 0.1 | nt | 3.1 | -1.8 | -22.4
CNS(=O)(=O)c1cc2c3c(cccc3c1)C(=O)NC2=O | 57.6* | -2.9 | 0.7 | -0.3 | -2.8 | 0.6
Clc1cccc(CNc2ccn3nc(-c4ccccc4Cl)cc3n2)c1 | -9.1 | nt | nt | nt | nt | nt
COc1ccccc1N(C)S(=O)(=O)c1ccc(C(=O)Nc2cc(F)ccc2C)cc1 | 2.3 | -6.4 | nt | nt | nt | nt
C/C(Cn1cnc([N+](=O)[O-])n1)=N\NC(=O)c1ccccc1F | 11.8 | 0.5 | nt | -0.7 | 74.5* | -3.1
Cc1ccc(N(NC(=O)C(O)(c2ccccc2)c2ccccc2)C(=O)CCl)cc1 | 0.3 | -2.2 | -16.2 | 1.7 | -8.9 | 81.3*
CN(C)CCCN(C(=O)c1ccc(S(=O)(=O)N(C)Cc2ccccc2)cc1)c1nc2c(F)cccc2s1 | -7.8 | 0.7 | -3.5 | 1.1 | 36.0 | -2.3
O=C(Nc1ccc(N2CCCC2)c(Cl)c1)c1ccc2c(c1)OCCO2 | -17.7 | 14.5 | nt | 2.0 | 58.9* | 0.5
NC(=S)N/N=C/c1cc([N+](=O)[O-])ccc1OCCOc1ccccc1 | 17.5 | 2.8 | -4.6 | -0.1 | 13.3 | 81.0*
C(=C1/CCCC2=C1Nc1ncnn1C2c1ccccc1)/c1ccccc1 (configuration not stated) | nt | -31.5 | -0.9 | -2.7 | 73.9* | 9.2
SMILES | Cardio protect | JMJD2C inh | pCIP destab | PP5 inh | T cruzi repl | CTSL1 counter
COc1cc(C(=O)Oc2ccccc2/C=N/NC(=O)c2ccc(C)c(Cl)c2)cc(OC)c1OC | 10.4 | -10.0 | 3.2 | 1.2 | 55.3* | -0.7
CN(C)S(=O)(=O)c1ccc2[nH]cc(/C=C/c3nc4ccccc4c(=O)n3-c3ccccc3)c2c1 | 66.5* | 1.3 | -13.4 | 5.7 | 14.2 | -2.5
CC(C)NCC(O)COCCOc1ccc(Br)cc1 (configuration not stated) | -0.7 | 8.9 | 8.9 | -2.4 | 63.3* | 0.5
CCCCC(=O)N(C)c1c(CC)nc2c(OCc3ccc(C(F)(F)F)cc3)cccn12 | -3.9 | nt | nt | nt | nt | nt
CCN(CC)C(=O)C1=C(C)N(Cc2ccc(OC)cc2)C(=O)C(CC(=O)NCCc2ccccn2)C1 (configuration not stated) | 6.4 | nt | nt | nt | nt | nt
Cc1cccc(NC(=O)c2ccc([N+](=O)[O-])s2)c1C | -12.6 | 10.8 | -8.4 | 3.3 | 65.9* | 0.7
O=C(Cc1c(F)c(F)c(F)c(F)c1F)Nc1nc(-c2ccccc2)cs1 | -23.4 | 5.0 | -11.0 | 6.0 | 35.7 | 5.9
C/C(Cn1nnc([N+](=O)[O-])n1)=N\NC(=O)c1ccc(O)cc1 | 4.2 | 8.0 | -5.3 | 0.0 | 36.8 | 4.0
Cc1cccc(OCCNc2cc(N3CCN(C)CC3)ccc2[N+](=O)[O-])c1 | -4.0 | 3.3 | 9.5 | 1.5 | 67.3* | -5.9
Cc1ccc(-c2nnc(NCc3nc4ccccc4[nH]3)c3ccccc23)cc1S(=O)(=O)N1CCOCC1 | 86.0* | 0.6 | -0.9 | 2.1 | 11.5 | -2.3
CCc1ccc(C(O)(CNCc2ccccc2)c2ccccc2)cc1 (configuration not stated) | -15.1 | -4.8 | -11.1 | nt | 14.1 | nt
O=C(CN1CCN(c2cccc(Cl)c2)CC1)NCc1ccccc1 | 7.2 | 15.0 | -3.7 | 0.3 | 13.4 | 24.3*
CN(C)CCCN(C(=O)/C=C/c1cccs1)c1nc2c(F)cccc2s1 | -27.9 | -0.1 | -2.0 | nt | 56.0* | nt
CN(C(=O)CCc1nc2ccccc2c(=O)[nH]1)C1CCS(=O)(=O)C1 (configuration not stated) | 75.8* | -1.2 | nt | 2.6 | nt | nt
CN(CC(=O)Nc1cccc(F)c1)C(=O)CCc1nc2ccccc2c(=O)[nH]1 | 65.4* | 0.5 | nt | 0.8 | -16.6 | 0.1

Screens from PubChem BioAssay.
